Source: PubChem BioAssay AID504674 (Southern Research Specialized Biocontainment Screening …, 2011)
Active and inactive are the calls of the source.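 How the source made its calls: active means cell viability under 70% at any tested concentration, a measure not printed in our tables; inactive means the rest.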

Test system: HEp-2 viability, ATP luminescence (CellTiter-Glo)
Experiment: cytotoxicity in uninfected HEp-2 cells, dose response, cytotoxicity control for RSV inhibitor project, cell-based, CellTiter-Glo, synthesized compounds, set 7 (AID 504674)
How it was run: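 Test system: HEp-2 human cell line, cell viability. Amount: 10,595 cells/well. Buffer or medium: DMEM/F12. Doses: 8 points, 1:2 steps, 50–0.39 µM, 0.5% DMSO. Timing: 6 d compound exposure, 37 °C. Signal: ATP luminescence with CellTiter-Glo reagent. Measure: % viability and CC50 (4-parameter fit, 0–100 bounds). Controls: cell-only wells as reference. Repeats: triplicate.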

SMILES	CC50
O=C(NCc1ccc(Cl)cc1)C1CCN(S(=O)(=O)c2cccc3nonc23)CC1	> 50 µM (inactive)
Cc1ccc(Cn2c(=O)n(Cc3ccc(C(=O)N(C)C)cc3)c(=O)c3ccccc32)cc1	11 µM
COc1ccc(C)c(NC(=O)[C@@H]2CCCN2S(=O)(=O)c2cccc3cccnc23)c1	> 50 µM (inactive)
COCCCNC(=O)c1ccc(Cn2c(=O)c3ccc(OC)cc3n(Cc3ccc(C)cc3)c2=O)cc1	11.7 µM
COc1ccccc1NC(=O)[C@@H]1CCCN1S(=O)(=O)c1cccc2nonc12	> 50 µM (inactive)
COCCCNC(=O)c1ccc(Cn2c(=O)c3ccc(C)cc3n(Cc3ccc(C)cc3)c2=O)cc1	> 50 µM (inactive)
Cc1ccc(NC(=O)[C@@H]2CCCN2S(=O)(=O)c2cccc3nonc23)c(C)c1	> 50 µM (inactive)
COCCCNC(=O)c1ccc(Cn2c(=O)c3ccc(C(F)(F)F)cc3n(Cc3ccc(C)cc3)c2=O)cc1	> 50 µM (inactive)
COCCNC(=O)c1ccc(Cn2c(=O)c3ccccc3n(Cc3ccc(C)cc3)c2=O)cc1	> 50 µM (inactive)
Cc1ccc(CNC(=O)C2CCN(S(=O)(=O)c3cccc4nonc34)CC2)c(C)c1	> 50 µM (inactive)
Cc1ccc(Cn2c(=O)n(Cc3ccc(C(=O)N4CCCCC4)cc3)c(=O)c3ccccc32)cc1	5.12 µM
Cc1ccc(Cl)cc1NC(=O)[C@@H]1CCCN1S(=O)(=O)c1cccc2cccnc12	13 µM
Cc1ccc(Cn2c(=O)n(Cc3ccc(C(=O)NC4CCCCC4)cc3)c(=O)c3ccccc32)cc1	> 50 µM (inactive)
Cc1ccc(Cn2c(=O)n(Cc3ccc(C(=O)N4CCOCC4)cc3)c(=O)c3ccccc32)cc1	16.6 µM
Cc1ccc(Cn2c(=O)n(Cc3ccc(C(=O)N4CCCC4)cc3)c(=O)c3ccccc32)cc1	4.6 µM
O=C(NCc1cccc(Cl)c1)C1CCN(S(=O)(=O)c2cccc3nonc23)CC1	> 50 µM (inactive)
